{
  "source": "ChEMBL document CHEMBL1122064",
  "about": "“Synthesis and biological evaluation of 17-[131I]iodo-9-telluraheptadecanoic acid, a potential imaging agent” (J Med Chem, 1982)",
  "key": {"Rattus norvegicus [1]": {"test_system": "Rattus norvegicus", "test": "Distribution of radioactivity in liver of Fischer 344 female rat after 7 of days intravenous administration", "format": "ADME, organism-based", "details": "in vivo", "in_short": "(§1)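 Female Fischer 344 rats, 10-12 weeks old, 170-200 g, fed ad libitum. The 131I-labelled fatty acid was dissolved in absolute ethanol, added dropwise to stirred 6% bovine serum albumin at 40 °C (final ethanol 10%), filtered, and injected into a lateral tail vein under ether anaesthesia. Organs were excised, rinsed, blotted and weighed, then counted by Ge(Li) analyzer as percent injected dose/g.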"}, "Rattus norvegicus [2]": {"test_system": "Rattus norvegicus", "test": "Distribution of radioactivity in lungs of Fischer 344 female rat after 10 min of intravenous administration", "format": "ADME, organism-based, Lung", "details": "in vivo", "in_short": "as §1"}, "Rattus norvegicus [3]": {"test_system": "Rattus norvegicus", "test": "Distribution of radioactivity in lungs of Fischer 344 female rat after 24 hr of intravenous administration", "format": "ADME, organism-based, Lung", "details": "in vivo", "in_short": "as §1"}, "Rattus norvegicus [4]": {"test_system": "Rattus norvegicus", "test": "Distribution of radioactivity in lungs of Fischer 344 female rat after 2 hr of intravenous administration", "format": "ADME, organism-based, Lung", "details": "in vivo", "in_short": "as §1"}, "Rattus norvegicus [5]": {"test_system": "Rattus norvegicus", "test": "Distribution of radioactivity in lungs of Fischer 344 female rat after 2 min of intravenous administration", "format": "ADME, organism-based, Lung", "details": "in vivo", "in_short": "as §1"}, "Rattus norvegicus [6]": {"test_system": "Rattus norvegicus", "test": "Distribution of radioactivity in lungs of Fischer 344 female rat after 30 min of intravenous administration", "format": "ADME, organism-based, Lung", "details": "in vivo, 0.5 h", "in_short": "(§2)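 Female Fischer 344 rats, 10-12 weeks, 170-200 g, fed ad libitum. The labelled fatty acid was given in 6% bovine serum albumin via a lateral tail vein under ether anaesthesia. Rats were killed by CO2 anaesthesia and cervical fracture; organs were excised, rinsed, blotted, weighed and counted by Ge(Li) analyzer. Results are mean percent injected dose/g with range.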"}, "Rattus norvegicus [7]": {"test_system": "Rattus norvegicus", "test": "Distribution of radioactivity in lungs of Fischer 344 female rat after 4 days of intravenous administration", "format": "ADME, organism-based, Lung", "details": "in vivo, 96 h", "in_short": "as §1"}, "Rattus norvegicus [8]": {"test_system": "Rattus norvegicus", "test": "Distribution of radioactivity in lungs of Fischer 344 female rat after 60 min of intravenous administration", "format": "ADME, organism-based, Lung", "details": "in vivo, 1 h", "in_short": "as §2"}, "Rattus norvegicus [9]": {"test_system": "Rattus norvegicus", "test": "Distribution of radioactivity in lungs of Fischer 344 female rat after 6 hr of intravenous administration", "format": "ADME, organism-based, Lung", "details": "in vivo", "in_short": "as §1"}, "Rattus norvegicus [10]": {"test_system": "Rattus norvegicus", "test": "Distribution of radioactivity in lungs of Fischer 344 female rat after 7 days of intravenous administration", "format": "ADME, organism-based, Lung", "details": "in vivo, 168 h", "in_short": "as §1"}, "Rattus norvegicus [11]": {"test_system": "Rattus norvegicus", "test": "Distribution of radioactivity in heart of Fischer 344 female rat after 2 hr of intravenous administration", "format": "ADME, organism-based", "details": "in vivo", "in_short": "(§3)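 Female Fischer 344 rats (10-12 weeks, 170-200 g) with food and water ad libitum. The 131I-labelled fatty acid was taken up in ethanol, added dropwise to stirred 6% BSA at 40 °C (final ethanol 10%), filtered, and injected into a lateral tail vein under ether. Rats were CO2-anaesthetised and killed; organs were excised, rinsed, blotted, weighed and Ge(Li)-counted. Results are mean (range) % injected dose/g.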"}, "Rattus norvegicus [12]": {"test_system": "Rattus norvegicus", "test": "Distribution of radioactivity in heart of Fischer 344 female rat after 30 min of intravenous administration", "format": "ADME, organism-based", "details": "in vivo, 0.5 h"}, "Rattus norvegicus [13]": {"test_system": "Rattus norvegicus", "test": "Distribution of radioactivity in heart of Fischer 344 female rat after 4 day of intravenous administration", "format": "ADME, organism-based", "details": "in vivo, 96 h", "in_short": "as §3"}, "Rattus norvegicus [14]": {"test_system": "Rattus norvegicus", "test": "Distribution of radioactivity in heart of Fischer 344 female rat after 60 min of intravenous administration", "format": "ADME, organism-based", "details": "in vivo, 1 h"}, "Rattus norvegicus [15]": {"test_system": "Rattus norvegicus", "test": "Distribution of radioactivity in heart of Fischer 344 female rat after 6 hr of intravenous administration", "format": "ADME, organism-based", "details": "in vivo", "in_short": "as §3"}, "Rattus norvegicus [16]": {"test_system": "Rattus norvegicus", "test": "Distribution of radioactivity in heart of Fischer 344 female rat after 7 days of intravenous administration", "format": "ADME, organism-based", "details": "in vivo, 168 h", "in_short": "as §3"}, "Rattus norvegicus [17]": {"test_system": "Rattus norvegicus", "test": "Distribution of radioactivity in kidneys of Fischer 344 female rat after 10 min of intravenous administration", "format": "ADME, organism-based, Kidney", "details": "in vivo", "in_short": "as §3"}, "Rattus norvegicus [18]": {"test_system": "Rattus norvegicus", "test": "Distribution of radioactivity in kidneys of Fischer 344 female rat after 24 hr of intravenous administration", "format": "ADME, organism-based, Kidney", "details": "in vivo", "in_short": "as §3"}, "Rattus norvegicus [19]": {"test_system": "Rattus norvegicus", "test": "Distribution of radioactivity in kidneys of Fischer 344 female rat after 2 hr of intravenous administration", "format": "ADME, organism-based, Kidney", "details": "in vivo", "in_short": "as §3"}, "Rattus norvegicus [20]": {"test_system": "Rattus norvegicus", "test": "Distribution of radioactivity in Thyroid of Fischer 344 female rat after 6 hr of intravenous administration", "format": "ADME, organism-based", "details": "in vivo", "in_short": "as §3"}, "Rattus norvegicus [21]": {"test_system": "Rattus norvegicus", "test": "Distribution of radioactivity in Thyroid of Fischer 344 female rat after 7 days of intravenous administration", "format": "ADME, organism-based", "details": "in vivo, 168 h", "in_short": "as §3"}, "Rattus norvegicus [22]": {"test_system": "Rattus norvegicus", "test": "Distribution of radioactivity in blood of Fischer 344 female rat after 10 min of intravenous administration", "format": "ADME, organism-based", "details": "in vivo", "in_short": "as §3"}, "Rattus norvegicus [23]": {"test_system": "Rattus norvegicus", "test": "Distribution of radioactivity in blood of Fischer 344 female rat after 24 hr of intravenous administration", "format": "ADME, organism-based", "details": "in vivo", "in_short": "as §3"}, "Rattus norvegicus [24]": {"test_system": "Rattus norvegicus", "test": "Distribution of radioactivity in blood of Fischer 344 female rat after 2 min of intravenous administration", "format": "ADME, organism-based", "details": "in vivo", "in_short": "as §3"}, "Rattus norvegicus [25]": {"test_system": "Rattus norvegicus", "test": "Distribution of radioactivity in blood of Fischer 344 female rat after 30 min of intravenous administration", "format": "ADME, organism-based", "details": "in vivo, 0.5 h"}, "Rattus norvegicus [26]": {"test_system": "Rattus norvegicus", "test": "Distribution of radioactivity in blood of Fischer 344 female rat after 4 days of intravenous administration", "format": "ADME, organism-based", "details": "in vivo, 96 h", "in_short": "as §3"}, "Rattus norvegicus [27]": {"test_system": "Rattus norvegicus", "test": "Distribution of radioactivity in Thyroid of Fischer 344 female rat after 2 min of intravenous administration", "format": "ADME, organism-based", "details": "in vivo", "in_short": "as §3"}, "Rattus norvegicus [28]": {"test_system": "Rattus norvegicus", "test": "Distribution of radioactivity in Thyroid of Fischer 344 female rat after 30 min of intravenous administration", "format": "ADME, organism-based", "details": "in vivo, 0.5 h", "in_short": "as §3"}, "Rattus norvegicus [29]": {"test_system": "Rattus norvegicus", "test": "Distribution of radioactivity in Thyroid of Fischer 344 female rat after 4 days of intravenous administration", "format": "ADME, organism-based", "details": "in vivo, 96 h", "in_short": "as §3"}, "Rattus norvegicus [30]": {"test_system": "Rattus norvegicus", "test": "Distribution of radioactivity in Thyroid of Fischer 344 female rat after 60 min of intravenous administration", "format": "ADME, organism-based", "details": "in vivo, 1 h", "in_short": "as §3"}, "Rattus norvegicus [31]": {"test_system": "Rattus norvegicus", "test": "Distribution of radioactivity in kidneys of Fischer 344 female rat after 7 days of intravenous administration", "format": "ADME, organism-based, Kidney", "details": "in vivo, 168 h", "in_short": "as §3"}, "Rattus norvegicus [32]": {"test_system": "Rattus norvegicus", "test": "Distribution of radioactivity in heart of Fischer 344 female rat after 24 hr of intravenous administration", "format": "ADME, organism-based", "details": "in vivo", "in_short": "as §3"}},
  "data": [
    {"smiles": "O=C(O)CCCCCCCC[Te]CCCCCCCC[131I]", "values": [
      {"measurement": "Distribution of radioactivity", "setting": "Rattus norvegicus [1]", "value": 0.014, "unit": "dose g-1"},
      {"measurement": "Distribution of radioactivity", "setting": "Rattus norvegicus [2]", "value": 1.11, "unit": "dose g-1"},
      {"measurement": "Distribution of radioactivity", "setting": "Rattus norvegicus [3]", "value": 0.18, "unit": "dose g-1"},
      {"measurement": "Distribution of radioactivity", "setting": "Rattus norvegicus [4]", "value": 0.68, "unit": "dose g-1"},
      {"measurement": "Distribution of radioactivity", "setting": "Rattus norvegicus [5]", "value": 1.4, "unit": "dose g-1"},
      {"measurement": "Distribution of radioactivity", "setting": "Rattus norvegicus [6]", "value": 0.85, "unit": "dose g-1"},
      {"measurement": "Distribution of radioactivity", "setting": "Rattus norvegicus [7]", "value": 0.06, "unit": "dose g-1"},
      {"measurement": "Distribution of radioactivity", "setting": "Rattus norvegicus [8]", "value": 0.75, "unit": "dose g-1"},
      {"measurement": "Distribution of radioactivity", "setting": "Rattus norvegicus [9]", "value": 0.48, "unit": "dose g-1"},
      {"measurement": "Distribution of radioactivity", "setting": "Rattus norvegicus [10]", "value": 0.031, "unit": "dose g-1"},
      {"measurement": "Distribution of radioactivity", "setting": "Rattus norvegicus [11]", "value": 1.33, "unit": "dose g-1"},
      {"measurement": "Distribution of radioactivity", "setting": "Rattus norvegicus [12]", "value": 1.78, "unit": "dose g-1"},
      {"measurement": "Distribution of radioactivity", "setting": "Rattus norvegicus [13]", "value": 0.04, "unit": "dose g-1"},
      {"measurement": "Distribution of radioactivity", "setting": "Rattus norvegicus [14]", "value": 1.86, "unit": "dose g-1"},
      {"measurement": "Distribution of radioactivity", "setting": "Rattus norvegicus [15]", "value": 0.57, "unit": "dose g-1"},
      {"measurement": "Distribution of radioactivity", "setting": "Rattus norvegicus [16]", "value": 0.016, "unit": "dose g-1"},
      {"measurement": "Distribution of radioactivity", "setting": "Rattus norvegicus [17]", "value": 1.14, "unit": "dose g-1"},
      {"measurement": "Distribution of radioactivity", "setting": "Rattus norvegicus [18]", "value": 0.08, "unit": "dose g-1"},
      {"measurement": "Distribution of radioactivity", "setting": "Rattus norvegicus [19]", "value": 0.54, "unit": "dose g-1"},
      {"measurement": "Distribution of radioactivity", "setting": "Rattus norvegicus [20]", "value": 184, "unit": "dose g-1"},
      {"measurement": "Distribution of radioactivity", "setting": "Rattus norvegicus [21]", "value": 203, "unit": "dose g-1"},
      {"measurement": "Distribution of radioactivity", "setting": "Rattus norvegicus [22]", "value": 0.88, "unit": "dose g-1"},
      {"measurement": "Distribution of radioactivity", "setting": "Rattus norvegicus [23]", "value": 0.08, "unit": "dose g-1"},
      {"measurement": "Distribution of radioactivity", "setting": "Rattus norvegicus [24]", "value": 1.28, "unit": "dose g-1"},
      {"measurement": "Distribution of radioactivity", "setting": "Rattus norvegicus [25]", "value": 0.72, "unit": "dose g-1"},
      {"measurement": "Distribution of radioactivity", "setting": "Rattus norvegicus [26]", "value": 0.02, "unit": "dose g-1"},
      {"measurement": "Distribution of radioactivity", "setting": "Rattus norvegicus [27]", "value": 6.27, "unit": "dose g-1"},
      {"measurement": "Distribution of radioactivity", "setting": "Rattus norvegicus [28]", "value": 41.9, "unit": "dose g-1"},
      {"measurement": "Distribution of radioactivity", "setting": "Rattus norvegicus [29]", "value": 226, "unit": "dose g-1"},
      {"measurement": "Distribution of radioactivity", "setting": "Rattus norvegicus [30]", "value": 74.7, "unit": "dose g-1"},
      {"measurement": "Distribution of radioactivity", "setting": "Rattus norvegicus [31]", "value": 0.016, "unit": "dose g-1"},
      {"measurement": "Distribution of radioactivity", "setting": "Rattus norvegicus [32]", "value": 0.11, "unit": "dose g-1"}
    ]}
  ]
}
